Test [1] in a line: inhibitors of TNFa-induced NFkB p65 translocation, primary screen, imaging, HUVEC, MLSMR starter and 10KST1 sets (AID 438;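 active means inhibition above 20% together with a positive visual image hit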;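 further: compound added about 3h40 before a 20 min TNFalpha stimulation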;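 on inhibition: signal is the nuclear over cytoplasmic p65 intensity ratio per well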). The following applies: HUVEC TNFa-induced p65 nuclear translocation; cell count: measured here: nuclei count (cytotoxicity indicator), at 2.08 µM; inhibition: at 2 µM, stronger effect = higher value, 0% TNFa-plus-vehicle, 100% no-TNFa wells.
The nature of test [2]: endothelial E-selectin expression blockers – imaging, HUVEC, immunofluorescence, MLSMR starter and 10KST1 sets, primary screen (AID 487;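 active means visually confirmed hit in the image check and inhibition above 20%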;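 on inhibition: signal is fraction of cell area covered by stained E-selectin grains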;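 on nuclei count: 100% = median nuclei count of all wells on the same plate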). The following applies: HUVEC TNFalpha-induced E-selectin immunofluorescence imaging, at 2 µM; inhibition: stronger effect = higher value; nuclei count: measured here: cell number, toxicity.
A short description of test [3]: Primary imaging screen for DUSP6 inhibitors that restore phospho-Erk in transfected HeLa cells, chemical complementation (AID 609;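 active means compounds giving at least 50% inhibition in the cell-based MKP-3 phosphatase rescue imaging test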;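 on inhibition: phospho-Erk level distribution per well compared with pooled transfected vehicle control wells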). The following applies: HeLa MKP-3 transfected, phospho-Erk imaging KS statistic, at 10 µM, cells stimulated with TPA for 15 min.
The target of test [4] is Dual specificity protein phosphatase 6 (Homo sapiens) (UniProt Q16828). Described as above. The following applies: HeLa MKP-3 transfected, phospho-Erk imaging KS statistic; at 10 µM; stronger effect = higher value; cells stimulated with TPA for 15 min.
Sequence of Dual specificity protein phosphatase 6 (Homo sapiens) (Q16828 whole entry, looked up): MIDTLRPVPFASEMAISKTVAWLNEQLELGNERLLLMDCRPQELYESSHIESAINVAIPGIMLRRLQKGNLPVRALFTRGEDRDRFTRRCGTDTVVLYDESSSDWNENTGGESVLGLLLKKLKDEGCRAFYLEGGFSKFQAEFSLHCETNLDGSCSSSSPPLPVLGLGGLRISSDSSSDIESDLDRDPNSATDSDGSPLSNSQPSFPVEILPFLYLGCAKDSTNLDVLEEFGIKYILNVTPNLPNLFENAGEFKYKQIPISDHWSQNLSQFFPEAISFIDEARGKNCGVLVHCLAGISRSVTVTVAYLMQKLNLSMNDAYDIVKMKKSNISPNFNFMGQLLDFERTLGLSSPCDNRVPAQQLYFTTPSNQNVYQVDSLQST
For test [5], the target named is Voltage-gated potassium channel subunit beta-2 (Rattus norvegicus) (UniProt P62483). In words: inhibitors of rat Kvbeta2 reductase activity – biochemical, NADPH fluorescence, primary screen (AID 622;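 active means fluorescence slope higher than the sample average by over 3 SD, cut at about -0.22 in these data, passing the limit was not always enough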;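 further: slope of raw intensity against log time taken from 70 to 1610 s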). The following applies: recombinant KvBeta, 4-cyanobenzaldehyde reduction, at 10 µM, stronger effect = higher value.
Sequence of Voltage-gated potassium channel subunit beta-2 (Rattus norvegicus) (P62483 whole entry, looked up): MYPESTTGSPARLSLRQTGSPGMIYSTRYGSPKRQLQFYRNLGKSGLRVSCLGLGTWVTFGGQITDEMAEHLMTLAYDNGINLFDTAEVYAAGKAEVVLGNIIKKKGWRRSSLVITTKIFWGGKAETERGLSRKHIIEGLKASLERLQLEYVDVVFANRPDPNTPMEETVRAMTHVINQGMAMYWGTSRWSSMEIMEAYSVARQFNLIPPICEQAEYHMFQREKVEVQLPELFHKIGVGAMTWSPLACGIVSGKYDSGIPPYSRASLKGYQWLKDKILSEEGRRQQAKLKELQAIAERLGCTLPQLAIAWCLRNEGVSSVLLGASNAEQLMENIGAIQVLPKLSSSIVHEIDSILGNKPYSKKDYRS
Test [6] shares this target. The experiment in a line: enhancers of rat Kvbeta2 NADPH turnover – biochemical, NADPH fluorescence, primary screen (AID 623;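 active means NADPH fluorescence slope more negative than the mean of all samples by about 3 SD, 99.7% confidence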;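 further: fluorescence intensity change per second fitted from 20 to 320 s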). The following applies: Recombinant KvBeta, NADPH fluorescence decrease slope, 10 min; at 10 µM; stronger effect = lower value.
The target in test [7] is Muscarinic acetylcholine receptor M4 (Homo sapiens) (UniProt P08173). In words: M4-linked GIRK flux change, two-sided – cell-based, HEK293 M4/GIRK, thallium flux, BTC-AM, M4 allosteric agonist project, primary screen (AID 625).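 Further: thallium influx through GIRK channels coupled to M4 in HEK293 cells with BTC-AM dye.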 The following applies: at 10 µM, actives lie on both sides. The method, boiled down:
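System: HEK293 cells with M4 receptor and GIRK channels | Incubation: Cells overnight at 37 °C, BTC-AM loading 1 h, reads 2 min total | Technique: Kinetic BTC-AM fluorescence sampled at 1 Hz, 10 s pre-addition baseline | Measure: Post-addition slope, 15–24 s, of baseline-normalized fluorescence | Control set: Carbachol positive, DMSO negative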

Test [8] can be described thus: inhibitors of larval lipid processing in zebrafish, primary screen, whole organism, PED6 fluorescence, gall bladder and intestine (AID 686;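 active means a full or partial loss of lipid-probe fluorescence in the fish gall bladder, intestine or both, judged by eye; inactive means no fluorescence loss, or compound toxic to the fish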;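 further: larvae 5 to 7 days old with five fish per well; signal comes from phospholipase A2 cleavage of quenched PED6 carried via bile; overnight exposure to compound and PED6 before scoring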). The following applies: Zebrafish larvae PED6 lipid processing, fluorescence scoring; screened at 20 µM (by protocol). Put shortly:
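Test system – live zebrafish larvae aged 5-7 days, whole organism · Buffer or medium – E3 fish medium · Reagent – quenched phospholipase substrate PED6, 100 nM final, ingested by larvae · Doses – 20 µM single dose · Incubation – overnight compound and PED6 incubation · Technique – visual fluorescence microscopy scoring of gall bladder, gut · Read-out basis – visual per-well fluorescence inhibition score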

Test [9] in a line: loss of swimming-algae plug formation – whole organism, Chlamydomonas reinhardtii, WT vs cilia-less mutant, absorbance, 96-well, primary screen (AID 463189;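 active means inhibition at or above 50% relative to wild type and mutant plate controls; inactive means inhibition below 50%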;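 further: 0% = wild type cc124 cells in DMSO and 100% = ciliumless bld1 mutant cells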). The following applies: Chlamydomonas reinhardtii gravitaxis, OD600 absorbance, 2 days; at 10 µM; stronger effect = higher value.
Setting [10] is: measured here: cell density z-score.
The mark [11] stands for this setting: measured here: nuclear c-Myc green intensity z-score.
The mark [12] stands for this setting: measured here: nuclear pErk red intensity z-score, stronger effect = higher value.

SMILES strings stand for the structures. Activity calls are given as the source filed them.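 How the source made its calls, unless noted: active means fluorescence slope after compound addition differing from the mean of all tested samples at 99.7% confidence, mostly higher but some lower; inactive means the rest.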

Sequence of Muscarinic acetylcholine receptor M4 (Homo sapiens) (P08173 whole entry, looked up): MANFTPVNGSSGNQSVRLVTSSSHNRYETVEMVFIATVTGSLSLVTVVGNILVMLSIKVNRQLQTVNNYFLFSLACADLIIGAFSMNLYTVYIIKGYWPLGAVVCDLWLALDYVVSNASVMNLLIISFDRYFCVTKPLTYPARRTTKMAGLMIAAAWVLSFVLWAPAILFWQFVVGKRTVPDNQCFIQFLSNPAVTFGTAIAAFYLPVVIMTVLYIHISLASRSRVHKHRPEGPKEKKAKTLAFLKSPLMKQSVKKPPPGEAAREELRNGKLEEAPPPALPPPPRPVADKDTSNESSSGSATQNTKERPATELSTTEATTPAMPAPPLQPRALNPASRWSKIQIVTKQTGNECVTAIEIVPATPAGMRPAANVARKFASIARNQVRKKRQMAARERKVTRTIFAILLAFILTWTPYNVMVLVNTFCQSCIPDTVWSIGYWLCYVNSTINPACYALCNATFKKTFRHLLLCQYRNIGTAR

Regarding `COc1ccc(Nc2nnc(C)c3ccccc23)cc1C(N)=O`, the cell count in [1] worked out at 616. Further, the inhibition in test [1] is -2.5% (inactive); in [2], -91.7% (inactive); in [4] it was 3.49% (inactive); in [9] it was -4.27% (inactive). In [2], the nuclei count is 152%. Moreover, the results for the z-score in test [3] (setting [10]), in [3] (setting [11]) and in test [3] (setting [12]) were -0.473, 0.976 and -0.605, respectively. The values for the fluorescence slope in test [5] and in test [7] were -0.459 (inactive) and 0.00456 (inactive), respectively. In test [6], the NADPH fluorescence slope is -0.000141 (inactive). Moreover, the result in [8] was inactive.
In the case of `CCOC(=O)N1CCN(c2ncnc3c2cnn3-c2ccc(OC)cc2)CC1`, the cell count in [1] was found to be 638. Besides, the inhibition is -4.6% (inactive) in test [1], -140% (inactive) in [2], 13.4% (inactive) in [4] and 0.263% (inactive) in [9]. Also, the nuclei count in [2] was 149%. Further, the z-score in test [3] (setting [10]) is 0.712; in [3] (setting [11]), -0.105; in test [3] (setting [12]) it was 0.21. The figures for the fluorescence slope in [5] and in test [7] were -0.379 (inactive) and 0.00565 (inactive), respectively. In addition, the NADPH fluorescence slope in test [6] was -4.6e-05 (inactive). For the same compound, the compound was classed as inactive in test [8].
Turning to `CN(C)CCOC(=O)Cc1ccc(Cl)cc1`, in test [1], the cell count was 622. The inhibition in test [1] was -6.2% (inactive); in test [2] it was -90.8% (inactive); in test [4] it was 12.8% (inactive); in test [9], 35.4% (inactive). This compound also gave a nuclei count in [2] of 83.6%. Further, the z-score is 1.56 in [3] (setting [10]), -0.995 in test [3] (setting [11]) and -0.341 in [3] (setting [12]). Moreover, the values for the fluorescence slope in test [5] and in [7] were -0.539 (inactive) and 0.00854 (inactive), respectively. In [6], the NADPH fluorescence slope is -4.8e-05 (inactive). The outcome in test [8] was inactive.
Regarding `COc1ccc(/C(O)=C2/C(=O)C(=O)N(c3nc(C)c(C)s3)C2c2ccco2)cc1` (stereo unspecified), the cell count in test [1] came to 611. In addition, the inhibition is -12.5% (inactive) in test [1], -52.8% (inactive) in test [2], 12.7% (inactive) in test [4] and 0.492% (inactive) in test [9]. The compound further registered a nuclei count in test [2] of 196%. For the same compound, the z-score in test [3] (setting [10]) was 1.1; in test [3] (setting [11]), -0.551; in test [3] (setting [12]), 1.3. The results for the fluorescence slope in test [5] and in [7] were -0.446 (inactive) and 0.00557 (inactive), respectively. In addition, the NADPH fluorescence slope in test [6] is -5.8e-05 (inactive). The result in test [8] was inactive.
On to `N/C(=N\S(=O)(=O)c1ccc(Cl)s1)c1ccccc1`, for which, in test [1], the cell count worked out at 671. Also, the inhibition is -8.3% (inactive) in test [1], -77.1% (inactive) in [2], 7.83% (inactive) in test [4] and 19.3% (inactive) in [9]. For the same compound, the nuclei count in [2] was 150%. For the same compound, the values for the z-score in test [3] (setting [10]), in test [3] (setting [11]) and in [3] (setting [12]) were 1.62, -1.89 and -1.41, respectively. For the same compound, the fluorescence slope in test [5] is -0.473 (inactive); in test [7], 0.00465 (inactive). Moreover, the NADPH fluorescence slope in test [6] was -4.6e-05 (inactive). Also, the compound was classed as inactive in [8].
On to `c1ccc2c(c1)[nH]c1c(N3CCSCC3)ncnc12`, for which, in test [1], the cell count worked out at 567. Moreover, the inhibition in test [1] was -4.6% (inactive); in test [2], -117% (inactive); in test [4], -4.59% (inactive); in [9], 14.6% (inactive). Besides, the nuclei count in test [2] worked out at 193%. Besides, the results for the z-score in [3] (setting [10]), in [3] (setting [11]) and in [3] (setting [12]) were 0.216, -0.97 and -0.889, respectively. Also, the fluorescence slope in test [5] was -0.358 (inactive); in [7], 0.00494 (inactive). In addition, in [6], the NADPH fluorescence slope was -3.7e-06 (inactive). Moreover, the outcome in test [8] was inactive.
Regarding `CCOc1ccc(C2=Nn3c(nnc3-c3ccccc3OC)SC2)cc1`, in test [1], the cell count is 409. In addition, the inhibition in test [1] is 35.7% (active); in test [2], -453% (inactive); in test [4], 4.25% (inactive); in [9], -11.5% (inactive). Also, in [2], the nuclei count was 82.2%. The z-score in [3] (setting [10]) was -1.24; in [3] (setting [11]), 0.121; in test [3] (setting [12]) it was -0.702. Moreover, the fluorescence slope in test [5] was -0.472 (inactive); in [7] it was 0.00485 (inactive). In test [6], the NADPH fluorescence slope was -1.9e-05 (inactive). Further, the call in test [8] was inactive.

By inhibition is commonly meant the change of the read-out against control, counted positive when it falls.

(Values after PubChem BioAssay.)
